ERAP1 inh: human ERAP1 aminopeptidase inhibitors, primary screen, biochemical, single point, plate reader; inhibition, % at 10.7 µM; recombinant ERAP1, Leu-AMC fluorescence, 60 min; 0.15% of 340,000 active;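 active = mean replicate inhibition of at least 30%, or all replicates individually reaching that 30% level; inactive = mean below 30% and not every replicate reaching it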;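 note: 0% = neutral control wells and 100% = L-leucinethiol positive control wells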
Target sequence (Q9NZ08 whole entry, looked up): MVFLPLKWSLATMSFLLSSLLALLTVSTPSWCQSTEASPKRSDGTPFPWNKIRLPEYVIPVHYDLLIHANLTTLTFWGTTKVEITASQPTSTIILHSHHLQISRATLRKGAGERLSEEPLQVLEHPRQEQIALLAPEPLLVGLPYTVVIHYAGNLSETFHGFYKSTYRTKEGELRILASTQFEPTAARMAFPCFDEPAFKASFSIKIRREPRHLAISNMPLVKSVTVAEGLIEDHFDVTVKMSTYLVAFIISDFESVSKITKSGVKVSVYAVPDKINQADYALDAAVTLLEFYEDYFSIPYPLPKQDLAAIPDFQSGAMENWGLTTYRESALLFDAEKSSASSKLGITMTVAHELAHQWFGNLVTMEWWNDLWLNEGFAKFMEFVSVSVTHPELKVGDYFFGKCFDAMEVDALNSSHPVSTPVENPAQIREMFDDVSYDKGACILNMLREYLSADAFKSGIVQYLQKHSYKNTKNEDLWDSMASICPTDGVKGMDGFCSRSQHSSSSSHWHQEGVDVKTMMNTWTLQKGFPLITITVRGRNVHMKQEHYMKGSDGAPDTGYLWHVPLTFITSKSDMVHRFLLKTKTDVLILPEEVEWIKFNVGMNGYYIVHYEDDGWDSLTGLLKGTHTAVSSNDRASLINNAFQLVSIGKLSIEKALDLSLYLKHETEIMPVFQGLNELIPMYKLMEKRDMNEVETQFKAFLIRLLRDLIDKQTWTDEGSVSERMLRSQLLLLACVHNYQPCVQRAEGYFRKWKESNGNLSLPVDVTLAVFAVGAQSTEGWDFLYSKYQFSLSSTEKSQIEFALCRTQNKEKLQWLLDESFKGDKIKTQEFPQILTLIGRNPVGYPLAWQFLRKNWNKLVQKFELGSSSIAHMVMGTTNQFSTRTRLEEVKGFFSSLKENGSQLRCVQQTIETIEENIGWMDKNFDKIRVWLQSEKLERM
ARNT TACC3 PPI: disruptors of ARNT/TACC3 protein interaction, primary screen, biochemical, AlphaScreen, single concentration. Transforming acidic coiled-coil-containing protein 3 (Homo sapiens), Q9Y6A5. AlphaScreen His-ARNT PAS-B/GST-TACC3 binding, luminescence; TACC3 fragment carries E629A point mutation. inhibition, % at 9.99 µM. 0.66% of 390,000 active;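 active = mean inhibition of replicates at least 50% and at least half of replicates each reaching 50%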;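 note: 0% = complete ARNT plus TACC3 wells and 100% = ARNT alone without TACC3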
PGC1a acetyl inh: inhibitors of PGC1a acetylation signal, primary screen, cell-based, U2OS, AlphaScreen, inhibitor mode. AlphaScreen anti-acetyl-lysine; with virally co-expressed GCN5 acetyltransferase. inhibition, % at 15.6 µM. 0.17% of 350,000 active;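 active = every replicate shows inhibition of at least 40%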;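 note: 0% = neutral control wells and 100% = positive control wells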
Casp6 inh: human caspase-6 inhibitors, primary screen, biochemical, VEID-R110 fluorescence, single point, set 2. purified caspase-6, Z-VEID-R110 cleavage fluorescence. inhibition, % at 12.5 µM. 0.53% of 350,000 active. P55212;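 active = mean inhibition across replicates at least about 35%, with every replicate also reaching that limit, limit read from the data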;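 note: 0% = median of neutral control wells and 100% = no fluorescence left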
S100A4 MyoIIA: inhibitors of S100A4-myosin IIA peptide binding, primary screen, biochemical, fluorescence polarization, TAMRA-MyoIIA peptide; Protein S100-A4 (Homo sapiens), P26447; inhibition, % at 10.7 µM; 0.14% of 360,000 active; AID 652163, 2013;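 active = mean inhibition of at least 70% across replicates, with every replicate also reaching that level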
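Test system – S100A4 monomer (human) · Compound – single-point compound testing · Schedule – 5 min incubation before reading · Probe or stimulus – TAMRA-labelled myosin IIA heavy-chain peptide probe, 5 nM · Benchmarks – neutral control DMSO, positive control TFP · Medium – Calcium-containing HEPES buffer, pH 7.2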
Ecoli rRNA inh: reduced GFP signal of wild-type E. coli, primary screen, bacterial rRNA inhibitor project, GFP/RFP fluorescence, OD600, single point; 1.6% of 350,000 active; E. coli WT GFP vs humanized-ribosome RFP mutants, 24 h; stronger effect = lower value; DMSO median 0, no signal -100; AID 720706, 2013; GFP signal change (wild-type ribosome), % (test concentration not listed);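 active = significant combined selectivity score with lowered wild-type GFP, culture density cut under 30%, mutant RFP and density less affected; inactive = any of these conditions unmet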
AlphaScreen ctr: AlphaScreen signal interference compounds, dose response, artefact control for ARNT-TACC3 interaction inhibitor project, biochemical, luminescence, cherry-pick; shares compounds with ARNT TACC3 PPI; His-ARNT PASB-GST AlphaScreen artifact counter-screen; AC50, µM (highest dose often 68 µM), inactives show at the highest dose activity change, negative = signal decrease; 50% of 1,200 active; AID 651705, 2012;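 active = every separate test run was called active for a drop in luminescence, with AC50 within twice the top valid dose, actives reach about 71 µM in these data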
* = called active by the depositor; / = no result given; [ ] = another dose, or the depositor's remark. The list is not random: actives were taken first. Their share in the collection is about 2.4%.

SMILES	ERAP1 inh	ARNT TACC3 PPI	PGC1a acetyl inh	Casp6 inh	S100A4 MyoIIA	Ecoli rRNA inh	AlphaScreen ctr
CC1CCCC(C)N1C(=O)COC(=O)c1ccc([N+](=O)[O-])o1 (stereo not drawn)	-2	30*	-2	7	-35	-17	-17%
FC(F)(F)c1cnc(C(c2ccccn2)c2ncn[nH]2)c(Cl)c1 (stereo not drawn)	3	62*	2	5	19	1	58µM*
Cc1ccc(-c2ccc3c(c2)O[C@@H](CN(C)C(=O)C2CCCCC2)[C@@H](C)CN([C@@H](C)CO)S3(=O)=O)cc1	/	/	18	/	/	1	/
COc1ccc(S(=O)(=O)N2CCCOC2CNC(=O)C(=O)NCCCn2ccnc2)cc1OC (stereo not drawn)	-1	40*	/	-19	-15	8	-11%
COc1ccc(CN(C)C[C@H]2OCCCC[C@@H](C)Oc3ccc(NC(=O)NC(C)C)cc3C(=O)N([C@@H](C)CO)C[C@@H]2C)cc1	1	26	8	1	-2	0	/
Nc1nc(-c2ccccn2)nc(N)c1Cc1ccccc1F	8	67*	16	-2	-1	-60	22µM*
NC(=NCCc1c[nH]c2ccccc12)NS(=O)(=O)c1ccc2ccccc2c1	/	11	/	/	/	/	/
O=C(NCCCn1ccnc1)C(F)(F)C(F)(F)C(=O)NCCCn1ccnc1	/	51*	-5	/	/	/	-18%
CO[C@@H]1CN(C)C(=O)c2cc(NS(=O)(=O)CC(F)(F)F)ccc2OC[C@@H](C)N(C(=O)c2ccc3c(c2)OCO3)C[C@@H]1C	0	51*	-2	-3	1	-2	22µM*
O=C(NCc1ccccc1)c1cc(-c2ccccc2)on1	/	/	/	/	/	/	-2%[38 µM]
Cc1ccc(C)c(S(=O)(=O)N2CCCOC2CNC(=O)C(=O)NCCCn2ccnc2)c1 (stereo not drawn)	/	56*	/	/	/	/	-7%
CC(C)(C)Nc1c([N+](=O)[O-])c(=O)sc2ccccc12	1	/	5	0	-1	11	/
O=C(Oc1ccc(Cl)c2cccnc12)c1cccnc1	-2	69*	3	7	0	-4	50µM*
N#CC1=C(N)Oc2n[nH]c(-c3ccccn3)c2C1c1c(F)cccc1Cl (stereo not drawn)	/	55*	-15	/	/	/	-8%
C=CS(=O)(=O)N(Cc1ccccc1)[C@H](CO)CC(C)C	1	-30	-16	-1	1	7	/
Cc1[nH]n(-c2ccccc2)c(=O)c1N=Nc1ccc(C(=O)O)cc1	3	-1	25	1	8	3	/
Cc1noc(C)c1S(=O)(=O)Nc1ccc2c(c1)C(=O)N([C@H](C)CO)C[C@H](C)[C@@H](CN(C)Cc1ccc(C(=O)Nc3ccccc3N)cc1)O2	1	/	-5	-1	5	0	/
COc1ccc(S(=O)(=O)Nc2ccc3c(c2)C(=O)N([C@@H](C)CO)C[C@@H](C)[C@@H](CN(C)S(=O)(=O)c2cccs2)O3)cc1	-2	-7	0	1	1	-6	/
CCOC(=O)C1CCN(C(=O)COC(=O)c2ccc([N+](=O)[O-])o2)CC1	0	33*	5	56*	7	11	-11%
COc1ccc(NC(=O)c2cnn(-c3ccccc3)c2C)cc1	-1	-11	/	0	-6	1	/
COc1ccc(C(=O)Cc2nnc(C)s2)c(OC)c1	/	77*	/	/	/	/	-5%
CN(C)c1nc(-c2ccccn2)nnc1-c1ccccc1	/	64*	-5	/	/	/	1.1µM*
COCc1nnc(NC(=O)c2ccc(S(=O)(=O)N3CCCc4ccccc43)cc2)o1	-8	/	/	4	9	-32	/
CO[C@@H]1CN(C)C(=O)c2cc(NS(=O)(=O)c3cn(C)cn3)ccc2OC[C@@H](C)N(CC2CC2)C[C@H]1C	0	0	-3	4	-12	-1	/
O=C(N/N=C/c1ccc[nH]1)c1ccccc1OCc1ccc(F)cc1	/	-5	-4	-2	2	-8	/
SMILES	ERAP1 inh	ARNT TACC3 PPI	PGC1a acetyl inh	Casp6 inh	S100A4 MyoIIA	Ecoli rRNA inh	AlphaScreen ctr
CCN(CC)c1ccc(Nc2nc(N3CCOCC3)c3ccccc3n2)cc1	/	55*	10	/	/	/	5.7µM*
CCN1CCN(Cc2ccc(NC(=O)c3ccc(C)c(NC(=O)c4ccnnc4)c3)cc2C(F)(F)F)CC1	-2	/	/	-9	-1	4	/
O=C(N/N=C/c1c(O)ccc2ccccc12)c1ccc(CO)nc1	0	59*	/	19	11	-30	67µM*
O=C(NC[C@@H]1CC[C@@H]2[C@@H](CN2C(=O)C2CCOCC2)O1)c1cccnc1	0	/	/	-5	-14	/	/
C/C=C/c1ccc([C@H]2[C@@H](CO)N(CCC(F)(F)F)[C@@H]2CNC(=O)C2CCC2)cc1	0	/	/	0	-1	0	/
O=C(CSc1ccc(-c2ccccn2)nn1)NC1CCCC1	-2	59*	-6	4	-12	10	18µM*
CN(Cc1cnc2nc(N)nc(N)c2n1)c1ccc(C(=O)NC(CCC(=O)O)C(=O)O)cc1 (stereo not drawn)	-47	15*	3	27	-2	/	-23%
OCCCNc1nc(-c2ccccn2)nnc1-c1ccccc1	/	/	/	/	/	/	1.2µM*
Oc1ccc(/C=N/Nc2ccc(Cl)nn2)c(O)c1O	5	55*	/	48*	-2	21	4.5µM*
Cc1ccn2c(Nc3ccccc3C)c(-c3ccccn3)nc2c1	7	70*	5	-1	-10	-48	21µM*
O=C(CC(NCc1ccccn1)C(=O)O)Nc1ccccc1Cl (stereo not drawn)	-2	51*	19	-1	0	14	13µM*
C[C@@H]1CN([C@H](C)CO)S(=O)(=O)c2ccc(C3=CCCC3)cc2O[C@H]1CN(C)Cc1ccccn1	2	17*	12	1	-2	-33	51µM*
Cc1noc(C)c1NC(=O)Nc1cccc2c1O[C@@H](CN(C)Cc1ccncc1)[C@@H](C)CN([C@@H](C)CO)C2=O	0	/	-2	1	-2	1	/
CO[C@@H]1CN(C)C(=O)c2ccc(NC(=O)NC3CCCCC3)cc2OC[C@@H](C)N(C(C)=O)C[C@H]1C	/	/	/	/	/	3	/
